HTR1E antagonist: 5-HT1E (human) receptor antagonism. P28566. inhibition, % at 6 µM. hit rate 0.99% among 65,000. AID 571. CHO 5-HT1E Ga15 NFAT-bla reporter, FRET, antagonist;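 active = inhibition above a set limit, the mean inhibition across every tested compound plus 3 SD, cut at about 29% in these data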;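 note: signal is the 460 over 535 nm emission ratio of beta-lactamase substrate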
Target sequence (P28566 whole entry, looked up): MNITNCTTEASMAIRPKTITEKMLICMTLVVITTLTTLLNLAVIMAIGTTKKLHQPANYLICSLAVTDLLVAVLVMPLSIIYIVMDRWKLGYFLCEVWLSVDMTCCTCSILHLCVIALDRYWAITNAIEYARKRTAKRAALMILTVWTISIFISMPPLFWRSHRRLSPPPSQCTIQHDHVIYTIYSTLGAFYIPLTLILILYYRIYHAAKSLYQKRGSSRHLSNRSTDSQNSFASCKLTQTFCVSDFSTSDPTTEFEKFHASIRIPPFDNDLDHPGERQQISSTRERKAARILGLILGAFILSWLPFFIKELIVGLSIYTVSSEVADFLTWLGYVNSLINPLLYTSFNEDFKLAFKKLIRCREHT
5HT1a ag: 5-HT1a (human) receptor agonism; P08908; CHO 5-HT1a Ga15 NFAT-bla reporter, FRET ratio; 0% basal, 100% maximal reference agonist; activation, % at 10 µM; hit rate 0.56% among 65,000;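 active = activation above the screen-wide mean activation plus 3 SD, cut at about 19% in these data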
5HT1a antag: antagonists of human 5-HT1a serotonin receptor; CHO 5-HT1a Ga15 NFAT-bla reporter, antagonist mode; hit rate 0.68% among 62,000; P08908; AID 612; inhibition, % at 10 µM;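 active = inhibition above the mean of all tested compounds plus 3 SD, cut at about 43% in these data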;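 note: receptor stimulated by 5-CT agonist at 100 nM near EC80; beta-lactamase reporter measured by ratiometric fluorescence of a cleavable substrate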
5HT1E ag: 5-HT1E (human) receptor agonism; P28566; CHO 5-HT1E Ga15 NFAT-bla reporter, FRET; 0% DMSO wells, 100% control agonist wells; hit rate 0.69% among 65,000; activation, % at 6 µM; AID 574;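 active = activation above a set limit, the screen-wide mean activation plus 3 SD, cut at about 8.5% in these data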
S1P3 agonist: agonists of human S1P3 receptor; S1P3 NFAT-BLA reporter cells, agonism, FRET ratio; relative to 1 µM S1P, basal subtracted; Q99500; hit rate 0.1% among 60,000; activation, % at 4.5 µM; AID 373;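 active = activation above the screen-wide mean plus 3 SD, cut at about 4.5% in these data, passing the limit was not always enough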
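material = human S1P3 NFAT-BLA reporter CHO cells | schedule = 4 h compound at 37 °C, 2 h substrate at RT | measured by = fluorescent BLA substrate, ex 405 nm, em 460/535 nm ratio | controls = 1 µM S1P reference | replication = primary once, confirmation triplicate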
S1P1 ag-PAM: agonists and agonism potentiators of human S1P1 receptor | P21453 | S1P1 CRE-bla cells, forskolin, beta-lactamase FRET, potentiator mode; S1P1 agonist co-added at EC20, 2 nM; 100% = saturating reference agonist, 0% = basal | activation, % at 9.5 µM | hit rate 0.57% among 56,000 | AID 449;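 active = activation above a cutoff set at the mean activation of all tested compounds plus 3 SD, cut at about 54% in these data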;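 note: forskolin at 4 µM as EC80 and the EC20 agonist is SEW2871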
Large screens that a line does not name were inactive. Only some compounds are listed: those with a hit (about 3% of all), similar ones and a draw of the others.

c1cc(-c2nnc3sc(C4CCCCC4)nn23)ccn1	5HT1E ag 17 (no result: 5HT1a antag)
COc1ccc2cc(C(=O)NCc3ccco3)c(=O)oc2c1	none
Cc1cc(C(=O)CSc2nnc(-c3ccccc3)n2-c2ccccc2)c(C)n1-c1ncn[nH]1	S1P1 ag-PAM 90
CCOC(=O)N1CCC(NC(=O)CCc2c(C)nc3c(c(C)nn3C(C)(C)C)c2C)CC1	none
CSc1nc2sc3c(c2c2nnnn12)CCCC3	5HT1E ag 14 (no result: 5HT1a antag)
O=C(CN1CCC(NC(=O)c2ccccc2)CC1)NCc1ccccc1F	none
O=C(Nc1ccon1)c1csc2c1CCCC2	5HT1E ag 8.9
O=C(c1ccco1)N1CCN(C(=O)C2CCCN(S(=O)(=O)Cc3ccccc3)C2)CC1 (stereo not drawn)	5HT1a ag 70 (no result: S1P3 agonist, S1P1 ag-PAM)
CCN(CC)CCCCOc1ccccc1OC	5HT1E ag 10
Cc1ccnc(NC(=O)CCCOc2cc(=O)n(C)c3ccccc23)c1	5HT1a antag 66
CCc1c(C)sc(NC(=O)c2cc(-c3ccco3)on2)c1C#N	S1P1 ag-PAM 92.5
CSc1nc2sc3c(c2c2nnnn12)CCC3	none (no result: 5HT1a antag)
CCCCCn1c(N2CCOCC2)nc2c1c(=O)n(CC(N)=O)c(=O)n2C	none
CCCOc1ccccc1C1CC(=O)NC2=C1C(=O)CCC2 (stereo not drawn)	none
Cc1cccc2cc(COC(=O)C(C)(C)C)c(=O)[nH]c12	none
CCCOC(=O)c1ccc(Oc2cn[nH]c2-c2ccc(OCC)cc2O)cc1	none
CCOC(=O)CCc1nn(C)c(=O)c2ccccc12	HTR1E antagonist 39.8 (no result: S1P3 agonist, S1P1 ag-PAM)
NC(=O)Nc1ccc(Oc2c(F)c(F)c(F)c(F)c2F)cc1	none
Cn1nnnc1Sc1ncnc2scc(-c3ccc(F)cc3)c12	HTR1E antagonist 48
CCn1c(SCc2ccc(C(=O)OC)o2)nc2sc3c(c2c1=O)CCCC3	5HT1E ag 9.3
CCCn1c(SCc2nc(-c3cccs3)no2)nnc1-c1ccncc1	none (no result: S1P1 ag-PAM)
O=S(=O)(CCSc1ccccn1)c1nc2ccccc2s1	S1P1 ag-PAM 88.1
CC(C)Oc1ccccc1C1CC(=O)Nc2cc3c(cc21)OCCO3 (stereo not drawn)	HTR1E antagonist 62.6, 5HT1a antag 50.1
CCn1c(COc2ccc3c(c2)OCO3)nnc1SCC(=O)c1ccccc1	none
CCCc1ccc(OCc2nc(-c3ccc(NC(=O)c4ccco4)cc3)no2)cc1	S1P1 ag-PAM 94
O=C(C1CCCN(S(=O)(=O)c2cccc3cccnc23)C1)N1CCN(c2ccccc2F)CC1 (stereo not drawn)	none
O=C1C2C3C=CC(CO)(O3)C2C(=O)N1c1ccc(-c2ccccc2)cc1 (stereo not drawn)	HTR1E antagonist 60.8, 5HT1a antag 87.9 (no result: S1P3 agonist, S1P1 ag-PAM)
Cc1ccc(OCC(O)Cn2c(=N)n(CCN3CCCCC3)c3ccccc32)cc1 (stereo not drawn)	5HT1a antag 43
Cc1ccc(-c2nc(NC(=O)CSc3nnnn3-c3ccccc3)ns2)cc1	5HT1a antag 49.9
Cc1ccc(-c2nnn(CC(=O)N(Cc3cccs3)C(C(=O)NC(C)(C)C)c3ccco3)n2)o1 (stereo not drawn)	none
CCOc1cc(N2CCOCC2)c(OCC)cc1NC(=O)c1cc(-c2ccco2)nc2ccccc12	HTR1E antagonist 50 (no result: S1P3 agonist, S1P1 ag-PAM)
CCOc1ccc(-n2c(SCc3nc(-c4cccs4)no3)nnc2-c2ccncc2)cc1	5HT1a antag 50
CCOC(=O)c1oc2ccccc2c1NC(=O)c1cc(OC)cc(OC)c1	5HT1E ag 112
CC(C)CC(=O)NC1(C(F)(F)F)C(=O)Nc2c1c(=O)n(C)c(=O)n2C (stereo not drawn)	none
N=c1sc2ccccc2n1-c1ccccc1	5HT1E ag 25 (no result: S1P3 agonist, S1P1 ag-PAM)
CCc1ccccc1-n1c(SCC(=O)NC)nnc1-c1cccnc1	none
Cc1cc(C)c(Cn2c(=O)n(CCCC(=O)NCc3ccco3)c(=O)c3ccccc32)c(C)c1	none
O=C(Nc1ccc(-c2noc(CCc3ccccc3)n2)cc1)c1cccnc1	S1P1 ag-PAM 94
Cc1csc2ncc(C(=O)NCc3ccccn3)c(=O)n12	none
O=C(NCCCN1CCCC1)c1cccc(N2CCCC2=O)c1	none (no result: S1P3 agonist, S1P1 ag-PAM)
COc1ccc(-c2noc(CSc3nnc(CCc4ccccc4)n3-c3ccccc3)n2)cc1OC	5HT1a antag 43
Cc1nc2c(c(=O)n1CC1CCCO1)c1nc3ccccc3nc1n2CCC(C)C (stereo not drawn)	none (no result: 5HT1a antag)
COc1cc(OC)c(-c2nn3c(C4CCCCC4)nnc3s2)cc1OC	HTR1E antagonist 33
CCOc1ccccc1OCC(O)CNC (stereo not drawn)	none
Cc1cccc(N2CCN(C(=O)C3CCCN(S(=O)(=O)c4cccc5cccnc45)C3)CC2)c1C (stereo not drawn)	5HT1E ag 18
CCn1c2ccccc2c2nnc(SCN3C(=O)c4ccccc4C3=O)nc21	HTR1E antagonist 38 (no result: S1P1 ag-PAM)
CCCCCn1c(=N)n(CC(O)COc2ccccc2OC)c2ccccc21 (stereo not drawn)	5HT1a antag 64
O=C(NCc1cccnc1)c1cccc2c1C(=O)N(C1CCCCC1)C2	none
COc1ccc(C(c2nnnn2Cc2ccccc2)N2CCN(c3ccccc3)CC2)cc1 (stereo not drawn)	none
O=C1C2C3C=CC(CO)(O3)C2C(=O)N1c1ccccc1-c1ccccc1 (stereo not drawn)	HTR1E antagonist 103, 5HT1a antag 104, S1P1 ag-PAM 154
CCc1c(C)sc(NC(=O)c2cc(C)on2)c1C#N	none
COc1ccc(N(CC(=O)NC2CCCC2)C(=O)Cn2nnc(-c3ccc(C)cc3)n2)cc1OC	5HT1E ag 54
COc1cccc(N2CC(O)=C(c3nc4ccccc4c(=O)[nH]3)C2=N)c1	HTR1E antagonist 33.9 (no result: S1P3 agonist, S1P1 ag-PAM)
Cc1sc2nc(SCC(=O)NCCOCCO)n(C)c(=O)c2c1C	none
CCOCCCn1c(=S)[nH]c2cc(C(=O)NCCOC)ccc2c1=O	5HT1E ag 16 (no result: S1P3 agonist, S1P1 ag-PAM)
COc1ccc(N2CCN(CCNC(=O)CCCn3c(=O)[nH]c4cc(Cl)ccc4c3=O)CC2)cc1	none (no result: S1P3 agonist, S1P1 ag-PAM)
Cc1sc2ncnc(SC(C)C#N)c2c1C (stereo not drawn)	HTR1E antagonist 31
COc1ccc(Cl)cc1NC(=O)CSc1nnc(-c2ccncc2)n1CC1CCCO1 (stereo not drawn)	none
O=C(NCc1cccnc1)C1CC(c2ccc(F)cc2)=NO1 (stereo not drawn)	none
O=S(=O)(NCCCN1CCN(c2ccccc2F)CC1)c1cccc2cccnc12	5HT1E ag 9.1
O=C(NCc1ccco1)c1cc2ccc(O)cc2oc1=O	5HT1a ag 189, 5HT1E ag 38, S1P3 agonist 12

High-throughput results: PubChem BioAssay, The Scripps Research Institute Molecular Screening Center
